Results of several laboratories.
Protocols differ between the studies behind these lines.
ADRB2: Beta-2 adrenergic receptor (ADRB2, Homo sapiens, UniProt P07550)
MMP2: 72 kDa type IV collagenase (MMP2, Homo sapiens, UniProt P08253)
Akr1b1: Aldo-keto reductase family 1 member B1 (Akr1b1, Rattus norvegicus, UniProt P07943)
CNR2: Cannabinoid receptor 2 (CNR2, Homo sapiens, UniProt P34972)
Trpc6: Short transient receptor potential channel 6 (Trpc6, Mus musculus, UniProt Q61143)

CN1C2CCCC1CC(NC(=O)c1nn(C)c3ccccc13)C2 (stereo not shown) — IC50 (ADRB2; ligand displacement, radioligand; cell membranes): 42.1 µM
CC[C@@H](C(=O)Nc1ccc(C(N)=O)c(F)c1)n1cc(OC)c(-c2cc(Cl)ccc2-n2cc(C(F)(F)F)nn2)cc1=O — IC50 (Coagulation factor X (F10, Homo sapiens, UniProt P00742); enzyme activity, inhibitor): 1.7 µM
Cc1noc(-c2cc3cc(-c4nc(C(=O)NCC5CCOCC5)[nH]c4C)ccc3[nH]2)n1 — IC50 (MMP2; enzyme activity, inhibitor): > 20 µM
COc1ccc2nc(/N=C3/NC(=O)C(=Cc4ccc(O)cc4)S3)sc2c1 — IC50 (Akr1b1; enzyme activity, inhibitor, absorbance; pH 6.2): 1.3 µM
O=C(O)C(=O)CC(=O)c1cccc(N(Cc2ccccc2)Cc2ccccc2)c1 — IC50 (Dual specificity protein phosphatase 3 (DUSP3, Homo sapiens, UniProt P51452); enzyme activity, inhibitor, absorbance; pH 7): 113 µM
Cc1c(C(=O)NN2CCCCC2)nc(-c2ccc(Cl)cc2Cl)n1-c1ccc(OS(=O)(=O)CCC(C)C)cc1 — IC50 (CNR2; GTPγS binding, antagonist; cell membranes): 0.271 µM
COc1ccc2nc(N(CCN3CCCC3)C(=O)c3ccc(Cl)s3)sc2c1 — IC50 (Trpc6; calcium signal, fluorescence): 33 µM
O=S(=O)(Nc1ccc2cccc(O)c2n1)c1ccc(-c2ccccc2)cc1 — IC50 (MMP2; enzyme activity, inhibitor, fluorescence): 48 µM
CCN1CCCC1CNC(=O)c1cc(S(=O)(=O)CC)c(N)cc1OC (stereo not shown) — IC50 (ADRB2; ligand displacement, radioligand; cell membranes): 105 µM
Cc1c(C(=O)NN2CCCCC2)nc(-c2ccc(Cl)cc2Cl)n1-c1ccc(OS(=O)(=O)CCC(F)(F)F)cc1 — IC50 (CNR2; GTPγS binding, antagonist; cell membranes): 0.288 µM
C=CC(C)(C)c1cc(/C=C/C(=O)c2ccc(O)cc2)c(OC)cc1O — IC50 (Histone-lysine N-methyltransferase SETD7 (SETD7, Homo sapiens, UniProt Q8WTS6); enzyme activity, inhibitor): > 333 µM
COc1ccc2nc(/N=C3/NC(=O)C(=Cc4ccc(Cl)cc4)S3)sc2c1 — IC50 (Akr1b1; enzyme activity, inhibitor, absorbance; pH 6.2): 3.99 µM
COc1cccc2sc(N(CCN(C)C)C(=O)c3ccc4c(c3)CCCC4)nc12 — IC50 (Trpc6; calcium signal, fluorescence): 4.2 µM
O=C(c1ccc(-c2cccc(C(F)(F)F)c2)o1)N1CCN2CCC1CC2 — IC50 (Neuronal acetylcholine receptor subunit alpha-7 (CHRNA7, Homo sapiens, UniProt P36544); ion current, two-electrode voltage clamp; oocytes): 1.2 µM
CCCC[C@H](NC(=O)[C@H](C)c1c(C)[nH]c2ccc(O)cc12)c1ncc(-c2cc3ccccc3nc2OC)[nH]1 — IC50 (Histone deacetylase 7 (HDAC7, Homo sapiens, UniProt Q8WUI4); enzyme activity, inhibitor): > 45 µM
NC(=O)c1ccc[n+]([C@@H]2O[C@H](COP(=O)([O-])OP(=O)(O)OC[C@H]3O[C@@H](n4cnc5c(N)ncnc54)[C@H](O)[C@@H]3O)[C@@H](O)[C@H]2O)c1 — IC50 (Protein mono-ADP-ribosyltransferase PARP6 (PARP6, Homo sapiens, UniProt Q2NL67); enzyme activity, inhibitor): 87 µM
Cn1nc(C(=O)NCc2ccc(C(=O)O)cc2)cc1-c1ccc2[nH]c(-c3ccncn3)cc2c1 — IC50 (MMP2; enzyme activity, inhibitor): > 20 µM
CN1CCN(c2ccc(Nc3ncc4cc(C#N)c(=O)n(C5CCCC5)c4n3)cc2)CC1 — IC50 (Protein kinase C epsilon type (PRKCE, Homo sapiens, UniProt Q02156); enzyme activity, inhibitor): 6.31 µM
Cc1ccc(NC(=O)c2ccc(C)c(C(F)(F)F)c2)cc1C#Cc1nn(C2CCC(O)CC2)c2ncnc(N)c12 (stereo not shown) — IC50 (Epithelial discoidin domain-containing receptor 1 (DDR1, Homo sapiens, UniProt Q08345); enzyme activity, inhibitor, radiometric): 0.015 µM
